The source made the active and inactive calls. The rule behind the calls is not given here.
Legend:
HeLa [1] = assay: Dark toxicity against human HeLa cells assessed as cell viability up to 10 uM incubated for 12 hrs under dark conditions by WST-8 assay; assay type: cell-based
In short: (§1)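 HeLa (ATCC) grown in EMEM + 10% FBS, 37 °C, 5% CO2, humidified; seeded per well in 96-well plates, 24 h, then medium replaced with fresh medium containing photosensitizer (0–10 μM). Irradiated with 670–710 nm light, 2 J/cm2 over 15 min, or kept dark; then 12 h at 37 °C in dark. WST-8 (CCK-8) added, 2 h; formazan read. DMSO vehicle control, medium+reagent blank; ≥3 repeats, mean.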

HeLa [2] = assay: Photosensitizing activity against human HeLa cells assessed as reduction in cell viability pre-incubated for 24 hrs followed by 15 mins exposure to 670 to 710 nm light at dose of 2.0 J/cm2 and measured 12 hrs after radiation by WST-8 assay; assay type: functional, cell-based; details: for IC50: light or radiation study; in short: as §1
HeLa [3] = assay: Photosensitizing activity against human HeLa cells assessed as cell viability at 0.05 uM pre-incubated for 24 hrs followed by 15 mins exposure to 670 to 710 nm light at dose of 2.0 J/cm2 and measured 12 hrs after radiation by WST-8 assay; assay type: functional; details: light or radiation study, read-out: Activity; in short: as §1
HeLa [4] = assay: Photosensitizing activity against human HeLa cells assessed as cell viability at 0.1 uM pre-incubated for 24 hrs followed by 15 mins exposure to 670 to 710 nm light at dose of 2.0 J/cm2 and measured 12 hrs after radiation by WST-8 assay; assay type: functional; details: light or radiation study, read-out: Activity; in short: as §1
[5] = Singlet oxygen generation assessed as comparative absorbance decay of 1,3-diphenylisobenzofuran at 1 uM at 418 nm after photoirradiation at 2.0 J/cm2 for 15 mins by spectrometry
In short: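 Photosensitizer at 1 μM with DPBF (50 μM in DMSO), irradiated; visible spectra recorded and normalized DPBF absorbance at 418 nm compared against DPBF-only control, methylene blue as reference; mean of three experiments.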

Row | SMILES | Activity (HeLa [1]) | Activity (HeLa [2]) | IC50 (HeLa [2]) [nM] | viability at 0.05 µM (HeLa [3]) [%] | viability at 0.1 µM (HeLa [4]) [%] | Activity [5]
1 | C=Cc1c(C)c2cc3nc(c(CC(=O)OC)c4[nH]c(cc5nc(cc1[nH]2)C(C)=C5CC)c(C)c4C(=O)NCc1ccncc1)[C@@H](CCC(=O)OC)[C@@H]3C | Non-toxic | Dose-dependent effect | 71 | 65.5 | 28.1 | –
2 | C=Cc1c(C)c2cc3nc(c4c5[nH]c(cc6nc(cc1[nH]2)C(C)=C6CC)c(/C=C/c1ccncc1)c5C(=O)C4)[C@@H](CCC(=O)OC)[C@@H]3C | Non-toxic | Dose-dependent effect | 33 | 22.2 | 1.4 | Active
3 | CCC1=C(C)c2cc3[nH]c(cc4nc(c(CC(=O)OC)c5[nH]c(cc1n2)c(C)c5C(=O)OC)[C@@H](CCC(=O)OC)[C@@H]4C)c(C)c3/C=C/c1ccc2ccccc2n1 | Non-toxic | Dose-dependent effect | 170 | – | – | Active
4 | CCC1=C(C)c2cc3[nH]c(cc4nc(c5c6[nH]c(cc1n2)c(C)c6C(=O)N(OC)C5=O)[C@@H](CCC(=O)OC)[C@@H]4C)c(C)c3/C=C/c1ccncc1 | Non-toxic | Dose-dependent effect | 3120 | – | – | Active
5 | CCC1=C(C)c2cc3[nH]c(cc4nc(c5c6[nH]c(cc1n2)c(C)c6C(=O)N(OC)C5=O)[C@@H](CCC(=O)OC)[C@@H]4C)c(C)c3/C=C/c1ccc2ccccc2n1 | Non-toxic | Dose-dependent effect | 992 | – | – | Active
6 | CCC1=C(C)c2cc3[nH]c(cc4nc(c5c6[nH]c(cc1n2)c(C)c6C(=O)C5)[C@@H](CCC(=O)OC)[C@@H]4C)c(C)c3/C=C/c1ccncc1 | Non-toxic | Dose-dependent effect | 581 | – | – | Active
7 | C=Cc1c(C)c2cc3nc(c4c5[nH]c(cc6nc(cc1[nH]2)C(C)=C6CC)c(C)c5C(=O)N(Cc1ccncc1)C4=O)[C@@H](CCC(=O)OC)[C@@H]3C | Non-toxic | Dose-dependent effect | 189 | – | – | Active
8 | CN(C)c1ccc2nc3ccc(=[N+](C)C)cc-3sc2c1 | – | – | – | – | – | Active
9 | CCC1=C(C)c2cc3[nH]c(cc4nc(c5c6[nH]c(cc1n2)c(C)c6C(=O)C5)[C@@H](CCC(=O)OC)[C@@H]4C)c(C)c3/C=C/c1ccc2ccccc2n1 | Non-toxic | Dose-dependent effect | 631 | – | – | Active
10 | CCC1=C(C)c2cc3[nH]c(cc4nc(c(CC(=O)OC)c5[nH]c(cc1n2)c(C)c5C(=O)OC)[C@@H](CCC(=O)OC)[C@@H]4C)c(C)c3/C=C/c1ccncc1 | Non-toxic | Dose-dependent effect | 141 | – | – | Active

From ChEMBL document CHEMBL3399919, “Synthesis, optical properties and preliminary in vitro photodynamic effect of pyridyl and quinoxalyl substituted chlorins” (Bioorg Med Chem, 2015)
